Laboratory results taken from ChEMBL document CHEMBL3997791, “Nanomolar-Potency Aminophenyl-1,3,5-triazine Activators of the Cystic Fibrosis Transmembrane Conductance Regulator (CFTR) Chloride Channel for Prosecretory Therapy of Dry Eye Diseases” (J Med Chem, 2017).
The source made the active and inactive calls. No cut-off for these calls is given here.

Legend:
[1] = biological target: Cystic fibrosis transmembrane conductance regulator (Homo sapiens, UniProt P13569); test: Activation of human CFTR expressed in forskolin-stimulated basolateral membrane permeabilized FRT cells co-expressing YFP assessed as increase in short-circuit current by voltage clamp method; type: cell-based
Summary of the method: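 Ussing chamber with FRT cells co-expressing human wild-type CFTR and YFP. Basolateral side had HCO3−-buffered solution and the apical side half-Cl− solution. The basolateral membrane was permeabilized with 250 µg/mL amphotericin B. Solutions were gassed with 95% O2/5% CO2 at 37 °C. A low forskolin concentration was added first, then cumulative compound additions, then maximal forskolin and 10 µM CFTRinh-172; n = 3.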

[2] = biological target: T1, Anoctamin-1 (Homo sapiens) (UniProt Q5XXA6); test: Activation of human TMEM16A expressed in FRT cells co-expressing YFP assessed as increase in iodide influx at 10 uM measured after 10 mins for 2 to 12 sec by fluorescence assay; type: cell-based
T1 sequence (whole entry): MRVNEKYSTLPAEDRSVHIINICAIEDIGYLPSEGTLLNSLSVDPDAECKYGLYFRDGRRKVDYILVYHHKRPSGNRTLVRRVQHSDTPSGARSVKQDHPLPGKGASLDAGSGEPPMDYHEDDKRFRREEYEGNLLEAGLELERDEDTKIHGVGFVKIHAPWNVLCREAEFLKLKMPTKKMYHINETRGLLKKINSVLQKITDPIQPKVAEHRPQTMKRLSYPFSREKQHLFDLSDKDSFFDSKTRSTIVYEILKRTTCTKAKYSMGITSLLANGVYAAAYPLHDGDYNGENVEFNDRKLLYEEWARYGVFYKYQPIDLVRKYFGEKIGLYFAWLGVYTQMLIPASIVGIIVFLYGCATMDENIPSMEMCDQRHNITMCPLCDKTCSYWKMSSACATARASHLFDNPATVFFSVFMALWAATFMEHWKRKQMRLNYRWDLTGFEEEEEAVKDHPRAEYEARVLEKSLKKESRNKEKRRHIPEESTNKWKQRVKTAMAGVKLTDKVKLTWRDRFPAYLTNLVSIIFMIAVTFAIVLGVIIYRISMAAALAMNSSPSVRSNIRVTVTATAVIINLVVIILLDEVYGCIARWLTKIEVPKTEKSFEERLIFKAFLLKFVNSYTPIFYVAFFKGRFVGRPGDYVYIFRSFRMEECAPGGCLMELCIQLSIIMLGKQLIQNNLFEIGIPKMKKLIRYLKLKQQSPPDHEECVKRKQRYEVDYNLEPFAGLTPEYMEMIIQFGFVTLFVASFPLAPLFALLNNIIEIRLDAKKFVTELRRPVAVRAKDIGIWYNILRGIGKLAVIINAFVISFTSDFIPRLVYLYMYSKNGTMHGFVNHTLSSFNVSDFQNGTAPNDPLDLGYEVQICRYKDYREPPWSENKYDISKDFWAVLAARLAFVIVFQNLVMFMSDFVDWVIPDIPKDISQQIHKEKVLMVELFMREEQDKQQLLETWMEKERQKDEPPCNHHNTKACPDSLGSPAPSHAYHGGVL
Summary of the method: (§1)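 FRT cells stably coexpressing TMEM16A and YFP-H148Q; compound at 10 μM. Fluorescence quenching read in plate reader after iodide addition (activation) or iodide plus ATP addition (inhibition); initial rate of iodide influx computed as linear measure of channel function. Representative of two to four experiment sets.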

[3] = biological target: T1, Anoctamin-1 (Homo sapiens); test: Inhibition of human TMEM16A expressed in FRT cells co-expressing YFP assessed as decrease in iodide influx at 10 uM measured after 10 mins for 2 to 12 sec in presence of ATP by fluorescence assay; type: cell-based; summary of the method: as §1
HT-29 [4] = test: Increase of iodide influx in human HT-29 cells expressing YFP at 10 uM measured after 10 mins for 2 to 12 sec by fluorescence assay; type: functional, cell-based
Summary of the method: (§2)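 HT-29 cells expressing YFP halide sensor, 10 μM compound, for non-TMEM16A calcium-activated chloride channel. Plate reader fluorescence quenching after iodide addition (activation) or iodide plus ATP addition (inhibition); initial rate of iodide influx computed as linear measure of channel function. Representative of two to four experiment sets.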

HT-29 [5] = test: Inhibition of iodide influx in human HT-29 cells expressing YFP at 10 uM measured after 10 mins for 2 to 12 sec in presence of ATP by fluorescence assay; type: functional, cell-based; summary of the method: as §2
[6] = Elevation of cAMP level in Fischer rat thyroid cells co-expressing YFP and human CFTR at 10 uM incubated for 10 mins by immunoassay; type: ADME, cell-based; details: thyroid cell
Summary of the method: (§3)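 FRT cells expressing wild-type CFTR in 12-well plates, PBS-washed, incubated 10 min with 10 μM compound without or with 90 nM forskolin; references were forskolin alone (90 nM, 20 μM) and 20 μM forskolin + 100 μM IBMX. Lysates assayed for cAMP by immunoassay; mean ± SEM, n = 4.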

[7] = Elevation of forskolin-stimulated cAMP level in Fischer rat thyroid cells co-expressing YFP and human CFTR at 10 uM incubated for 10 mins by immunoassay; type: ADME, cell-based; details: thyroid cell; summary of the method: as §3
[8] = Elevation of cytoplasmic calcium level in Fischer rat thyroid cells co-expressing YFP and human CFTR at 10 uM incubated for 5 mins by fluo-4 dye based fluorescence assay; type: ADME; details: thyroid cell
Summary of the method: (§4)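 FRT cells in 96-well plates loaded with Fluo-4 NW, pretreated 5 min with 10 μM compound or control; 100 μM ATP added as calcium agonist. Fluorescence followed in plate reader with syringe pumps. Representative of two to four experiment sets.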

[9] = Suppression of ATP-stimulated elevation of cytoplasmic calcium level in Fischer rat thyroid cells co-expressing YFP and human CFTR at 10 uM incubated for 5 mins by fluo-4 dye based fluorescence assay; type: ADME; details: thyroid cell; summary of the method: as §4
Homo sapiens [10] = species: Homo sapiens; test: Inhibition of ENaC in human primary bronchial epithelial cells assessed as effect on short-circuit current at 10 uM after 10 mins by voltage clamp method
Summary of the method: (§5)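 Primary human bronchial epithelial cells grown at air-liquid interface, mounted in Ussing chambers in symmetrical HCO3−-buffered solutions (95% O2/5% CO2, 37 °C), with Ag/AgCl electrodes. After 10 min preincubation with 10 µM compound, sequential additions were 20 µM amiloride, 20 µM forskolin, 10 µM CFTRinh-172 and 100 µM ATP. Traces represent two to four experiment sets.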

Homo sapiens [11] = species: Homo sapiens; test: Inhibition of calcium-activated chloride channel in human primary bronchial epithelial cells assessed as inhibition of ATP-induced short-circuit current at 10 uM preincubated for 10 mins followed by ATP addition by voltage clamp method; summary of the method: as §5
Homo sapiens [12] = species: Homo sapiens; test: Inhibition of potassium channel in human primary bronchial epithelial cells assessed as effect on short-circuit current at 10 uM after 10 mins by voltage clamp method; summary of the method: as §5
Homo sapiens [13] = species: Homo sapiens; test: Inhibition of sodium/potassium pump in human primary bronchial epithelial cells assessed as effect on short-circuit current at 10 uM after 10 mins by voltage clamp method; summary of the method: as §5

Cystic fibrosis transmembrane conductance regulator, sequence (P13569 whole entry, looked up): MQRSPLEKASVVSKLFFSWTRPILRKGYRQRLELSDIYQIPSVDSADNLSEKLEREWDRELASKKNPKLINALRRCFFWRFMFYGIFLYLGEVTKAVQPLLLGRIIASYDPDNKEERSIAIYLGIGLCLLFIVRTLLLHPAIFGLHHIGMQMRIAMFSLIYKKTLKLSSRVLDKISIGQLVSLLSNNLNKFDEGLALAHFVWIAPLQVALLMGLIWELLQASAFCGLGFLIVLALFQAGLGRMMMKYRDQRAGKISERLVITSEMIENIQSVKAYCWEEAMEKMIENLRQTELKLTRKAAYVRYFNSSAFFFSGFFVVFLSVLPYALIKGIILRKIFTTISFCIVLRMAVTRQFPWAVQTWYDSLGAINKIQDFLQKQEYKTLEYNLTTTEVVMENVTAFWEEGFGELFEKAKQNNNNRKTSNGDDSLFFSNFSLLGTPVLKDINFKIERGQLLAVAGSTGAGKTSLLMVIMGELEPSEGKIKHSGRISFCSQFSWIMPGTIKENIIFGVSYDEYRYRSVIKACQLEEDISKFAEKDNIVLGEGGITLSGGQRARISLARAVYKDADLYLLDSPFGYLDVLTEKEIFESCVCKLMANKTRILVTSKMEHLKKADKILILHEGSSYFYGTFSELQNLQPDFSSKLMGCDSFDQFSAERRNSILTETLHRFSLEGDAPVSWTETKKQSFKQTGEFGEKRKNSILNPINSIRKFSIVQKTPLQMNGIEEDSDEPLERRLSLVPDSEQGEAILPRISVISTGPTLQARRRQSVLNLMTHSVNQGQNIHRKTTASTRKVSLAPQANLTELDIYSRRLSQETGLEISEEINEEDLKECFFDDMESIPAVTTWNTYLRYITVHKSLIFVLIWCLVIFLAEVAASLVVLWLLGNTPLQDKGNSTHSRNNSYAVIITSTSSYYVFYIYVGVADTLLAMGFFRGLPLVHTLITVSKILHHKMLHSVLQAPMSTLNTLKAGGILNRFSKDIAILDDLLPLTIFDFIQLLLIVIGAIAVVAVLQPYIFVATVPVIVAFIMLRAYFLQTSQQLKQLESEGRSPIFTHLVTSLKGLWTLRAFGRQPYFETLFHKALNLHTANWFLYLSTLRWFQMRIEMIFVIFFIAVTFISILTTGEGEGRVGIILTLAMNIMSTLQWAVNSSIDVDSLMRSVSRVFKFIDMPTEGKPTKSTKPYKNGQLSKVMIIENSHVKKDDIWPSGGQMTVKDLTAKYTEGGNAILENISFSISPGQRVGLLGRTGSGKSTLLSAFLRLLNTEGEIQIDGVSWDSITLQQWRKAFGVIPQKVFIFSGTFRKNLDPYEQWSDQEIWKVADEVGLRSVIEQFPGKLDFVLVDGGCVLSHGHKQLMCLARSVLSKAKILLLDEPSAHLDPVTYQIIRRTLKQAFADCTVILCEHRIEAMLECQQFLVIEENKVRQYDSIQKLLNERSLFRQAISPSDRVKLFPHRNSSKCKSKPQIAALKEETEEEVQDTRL

For CNc1nc(Nc2ccccc2)nc(OCC(F)(F)C(F)F)n1, the Activity [1] was “Dose-dependent effect”, the Activity [2] was “inactive” and the inhibition [3] was “inactive”. For the same compound, the Activity (HT-29 [4]) was “inactive”, the inhibition (HT-29 [5]) was “inactive” and the Activity [6] was “Non-Toxic”. For the same compound, the Activity [7] was “Non-Toxic”, the Activity [8] was “Non-Toxic” and the Activity [9] was “Non-Toxic”. For the same compound, the inhibition (Homo sapiens [10]) was “inactive”, the inhibition (Homo sapiens [11]) was “inactive” and the inhibition (Homo sapiens [12]) was “inactive”. The inhibition (Homo sapiens [13]) was “inactive”.

With CCN(CC)c1nc(Nc2ccc3ncsc3c2)nc(OC(C(F)(F)F)C(F)(F)F)n1 the Activity [1] was “Dose-dependent effect”, the Activity [2] was “inactive” and the inhibition [3] was “inactive”. The Activity (HT-29 [4]) was “inactive”, the inhibition (HT-29 [5]) was “inactive” and the Activity [6] was “Non-Toxic”. For the same compound, the Activity [7] was “Non-Toxic”, the Activity [8] was “Non-Toxic” and the Activity [9] was “Non-Toxic”. The inhibition (Homo sapiens [10]) was “inactive”, the inhibition (Homo sapiens [11]) was “inactive” and the inhibition (Homo sapiens [12]) was “inactive”. For the same compound, the inhibition (Homo sapiens [13]) was “inactive”.
